# From PubChem
# Shown are actives, neighbours in structure and some others; about 3.4% of the full set was active somewhere.
# IMP-1 inh – IMP-1 metallo-beta-lactamase inhibitors, primary screen, biochemical, epi-absorbance readout, Pseudomonas aeruginosa enzyme; AID 1556, 2009; inhibition, % at 5.6 µM; purified IMP-1, nitrocefin hydrolysis, epi-absorbance fluorescence; hit rate 0.45% among 290,000;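 active = inhibition above the mean plus 3 SD of all compounds in the same screening run, cut at about 4.5% in these data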;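 also: 0% = IMP-1 with DMSO and 100% = DMSO wells lacking enzyme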
#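 Assay system: purified IMP-1; Quantity: IMP-1 0.2 nM before substrate addition; Medium: HEPES buffer pH 7.1 with ZnSO4 and Brij 35; Incubation: 15 min enzyme–compound preincubation, then 25 min nitrocefin reaction, 25 °C; Signal: fluorescence quenching readout, ex 480/em 530 nm; Controls: DMSO with and without IMP-1; Repeats: singlicate testing.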
# MEKK2mut PB1 HTS – MEK5 binding signal on mutant MEKK2 PB1, primary screen, biochemical, multiplex bead flow cytometry, Alexa488-MEK5 | percent response, % at 10 µM | Alexa488-MEK5 binding to MEKK2 mutant | AID 1530, 2009 | hit rate 0.35% among 290,000; in the data active = percent response above about 24%, passing the limit was not always enough
# MEKK3 PB1 HTS – modulators of MEKK3-MEK5 PB1 binding, primary screen, biochemical, wildtype MEKK3, multiplex bead flow cytometry, Alexa488-MEK5; AID 1529, 2009; bead-based flow cytometry, Alexa488-MEK5 binding to MEKK3; actives lie on both sides; 0 = blocked by unlabeled MEK5, 100 = vehicle; hit rate 1.4% among 290,000; Mitogen-activated protein kinase kinase kinase 3 (Homo sapiens), Q99759; binding response (% of control), % at 10 µM;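 active = binding response more than 3 SD above or below the average of its plate-row segment, actives on both sides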;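 also: Alexa488 bead fluorescence after subtracting the streptavidin-only scavenger bead signal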
# Target sequence (Q99759 whole entry, looked up): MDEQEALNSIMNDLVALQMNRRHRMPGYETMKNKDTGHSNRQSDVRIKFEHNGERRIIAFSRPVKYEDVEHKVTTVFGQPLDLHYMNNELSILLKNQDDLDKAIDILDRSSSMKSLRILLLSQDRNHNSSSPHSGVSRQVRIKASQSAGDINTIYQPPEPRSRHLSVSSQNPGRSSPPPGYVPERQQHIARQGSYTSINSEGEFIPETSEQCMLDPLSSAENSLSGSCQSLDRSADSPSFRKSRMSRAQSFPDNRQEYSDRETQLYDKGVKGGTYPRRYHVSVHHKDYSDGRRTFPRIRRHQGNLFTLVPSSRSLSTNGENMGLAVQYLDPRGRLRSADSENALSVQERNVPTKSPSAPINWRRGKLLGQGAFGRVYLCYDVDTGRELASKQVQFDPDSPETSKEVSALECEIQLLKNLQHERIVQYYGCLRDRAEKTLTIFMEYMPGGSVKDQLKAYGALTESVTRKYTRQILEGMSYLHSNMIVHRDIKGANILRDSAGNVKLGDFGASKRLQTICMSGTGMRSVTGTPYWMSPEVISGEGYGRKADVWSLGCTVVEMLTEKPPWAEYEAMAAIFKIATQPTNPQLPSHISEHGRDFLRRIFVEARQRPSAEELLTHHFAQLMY
# MEKK2 WT-MEK5 – modulators of MEK5 binding to wildtype MEKK2, primary screen, biochemical, multiplex bead flow cytometry, Alexa488-MEK5 | Alexa488-MEK5 binding to MEKK2 WT; actives lie on both sides | binding response (% of control), % at 10 µM | hit rate 1.1% among 290,000 | AID 1531, 2009; in the data active = binding response below about 67% or above about 130%
# VIM-2 inhibitor – VIM-2 metallo-beta-lactamase inhibitors, primary screen, biochemical, epi-absorbance readout, Pseudomonas aeruginosa enzyme; purified VIM-2, nitrocefin hydrolysis, epi-absorbance fluorescence; inhibition, % at 5.6 µM; hit rate 0.89% among 290,000;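 active = inhibition above the mean of all tested compounds plus 3 SD, cutoff set per screening run, cut at about 7.5% in these data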;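 also: red hydrolysis product quenches plate fluorescence so inhibitors raise well fluorescence; 0% = enzyme with DMSO and 100% = DMSO without enzyme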
# MEKK2wt confirm – modulators of MEK5 binding to wildtype MEKK2, confirmation, biochemical, single concentration, multiplex bead flow cytometry. Alexa488-MEK5 binding to MEKK2 WT; actives lie on both sides. hit rate 2.4% among 5,900. binding response (% of control), % at 10 µM. shares compounds with MEKK3 PB1 HTS; in the data active = binding response below about 16% or above about 210%; inactive = in between
# MEKK2mut-MEK5 – mutant MEKK2 PB1-MEK5 binding signal retest – biochemical, single concentration, multiplex bead flow cytometry, confirmation | shares compounds with MEKK3 PB1 HTS | Alexa488-MEK5 binding to MEKK2 mutant | percent response, % at 10 µM | hit rate 2% among 5,900 | AID 1893, 2009; in the data active = percent response mostly above about 71%, no sharp cut-off; inactive = mostly below about 38%;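 also: higher means compound restores mutant binding toward wildtype level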
# MEKK3 confirm – MEKK3 wild-type PB1 binding to MEK5, inhibitors, confirmation, biochemical, bead multiplex flow cytometry, single concentration, wildtype; shares compounds with MEKK3 PB1 HTS; Alexa488-MEK5 binding to MEKK3; stronger effect = lower value; binding response (% of control), % at 10 µM; hit rate 1.8% among 5,900;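 active = binding response below 72% of control, or above a set upper limit, though filed actives all read lower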;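 also: 100% = DMSO only wells and 0% = binding blocked by excess unlabeled MEK5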
# The depositor's hits bear a star; . = no result given; [ ] = remark or other dose.
SMILES,IMP-1 inh,MEKK2mut PB1 HTS,MEKK3 PB1 HTS,MEKK2 WT-MEK5,VIM-2 inhibitor,MEKK2wt confirm,MEKK2mut-MEK5,MEKK3 confirm
CCOC(=O)n1c(O)c(N=NC(N)=S)c2cc(C)ccc21,-2,-20,68*[inhibitor],69,-1,104,2,103
CCCCC1=CC2=CC(=O)C(C)(OC(=O)CC)C(=O)C2=CN1CCc1ccccn1 (configuration not stated),.,3,99,100,.,.,.,.
O=C(CCCN1C(=O)c2ccccc2C1=O)N1CCc2ccccc2C1,-2,-5,99,99,2,.,.,.
Cc1cccc(NC(=S)N(CCCN2CCCC2)Cc2cccn2Cc2ccc(Cl)cc2)c1,-2,65*,110,206*,-2,169,41,109
O=c1oc2ccccc2cc1-c1nc2c(s1)CCc1ccccc1-2,-2,-2,92,63*[inhibitor],-3,72,-15,99
CCN(CCCNC(=O)CCn1c(=O)[nH]c2ccccc2c1=O)c1ccccc1,-2,-12,34*[inhibitor],44*[inhibitor],-1,106,5,102
Cc1cc2cc(CNS(=O)(=O)c3ccccc3)ccc2n1C,-3,-20,61,39*[inhibitor],-2,50,-14,73
O=C(Oc1ccc2c(=O)c(Cl)coc2c1)c1ccncc1,-3,-3,106,100,-1,.,.,.
COc1ccc(CN2CCN(C(=O)C3CCN(S(=O)(=O)c4cccs4)CC3)CC2)c(OC)c1OC,0,-47,1.0*[inhibitor],1.0*[inhibitor],3,103,4,102
Clc1ccc2c(N/N=C/c3ccc(Br)cc3)ccnc2c1,-3,-1,90,116,-2,.,.,.
CC(C)NS(=O)(=O)c1ccc(NC(=O)C(C)Oc2ccc(C(=O)c3ccccc3)cc2)cc1 (configuration not stated),0,-1,147*,100,-1,97,-9,102
S=c1[nH]nc(COc2ccc3c(c2)OCO3)n1-c1ccccc1,-3,-4,91,91,-3,.,.,.
O=C(NCc1ccccn1)c1ccc(Cn2c(=S)[nH]c3ccc(Br)cc3c2=O)cc1,-3,-7,97,91,-3,.,.,.
CCOC(=O)N1CCN(C(=O)c2cc3c(=O)n4ccccc4nc3s2)CC1,-3,9,104,107,3,.,.,.
O=C(Nc1cccnc1)c1ccccc1Cl,-2,0,98,103,-1,.,.,.
CC(=O)c1ccc(N2CCC(C(=O)O)CC2)cc1,-3,-9,101,98,-1,.,.,.
COc1cccc(C(=O)N2CCN=C2SC)c1,-2,-4,58*[inhibitor],76,0,99,-5,97
O=C(Nc1ccc(Br)cc1)C1CCN(C(=O)c2ccc(F)cc2)CC1,-1,2,150*,105,-3,98,-11,96
NNc1nc2c(F)cccc2s1,-2,0,140*,105,0,106,0,104
O=C(CSCc1c(F)cccc1F)Nc1ccccc1,-2,4,96,106,-3,.,.,.
Cc1ccccc1NC(=O)C1CCCN(S(=O)(=O)c2ccc(-n3cnnn3)cc2)C1 (configuration not stated),-2,3,103,107,-1,.,.,.
CCOc1ccccc1C(=O)NC(C(=O)NCc1ccccc1OC)C(C)C (configuration not stated),0,-31,66,73,0,.,.,.
O=C(CN1CCCC1)NC12CC3CC(CC(C3)C1)C2,-3,-2,98,94,-1,.,.,.
C=CCN(CC(=O)Nc1c(C)cccc1CC)C(=O)SCCC,-3,-9,81*[inhibitor],95,-3,98,-1,99
Cc1noc(C)c1COc1ccc(C(=O)OCc2nnc(-c3ccc(Cl)cc3)o2)cc1,-3,-21,2.0*[inhibitor],2.0*[inhibitor],-3,100,-3,103
SMILES,IMP-1 inh,MEKK2mut PB1 HTS,MEKK3 PB1 HTS,MEKK2 WT-MEK5,VIM-2 inhibitor,MEKK2wt confirm,MEKK2mut-MEK5,MEKK3 confirm
O=C1Cc2ccccc2Sc2cc(OCCCN3CCCCC3)ccc21,-4,1,75*[inhibitor],108,-1,118,-1,99
Cc1onc(-c2c(F)cccc2Cl)c1C(=O)OCC(=O)NC1CC1,-3,-2,70*[inhibitor],90,-1,98,-3,102
O=C(NCC1CCCO1)C1CCC(=O)N1Cc1ccc(F)cc1 (configuration not stated),-1,-26,-1.0*[inhibitor],-4.0*[inhibitor],-1,101,-2,101
Cc1cccc2sc(NC(=O)CN3C(=O)C4CC=CCC4C3=O)nc12 (configuration not stated),-2,8,148*,129,-5,104,3,108
O=C(CSc1nc(O)c(Cc2ccccc2)c(=O)[nH]1)N1CCOCC1,-2,31,131*,118,-3,98,2,99
O=C1C(=O)N(CCCO)C(c2ccc(Br)cc2)/C1=C(\O)c1ccc(Br)cc1 (configuration not stated),-2,28*,111,113,-1,94,-3,100
COCCn1cc(C(=S)N2CCCCC2)c2ccccc21,-1,1,100,101,0,.,.,.
C=CCn1c(-c2cccc(Cl)c2)n[nH]c1=S,-4,-3,96,97,-1,.,.,.
